Assay results: ChEMBL document CHEMBL1123810, “Synthesis and cardiotonic activity of a series of substituted 4-alkyl-2(1H)-quinazolinones” (J Med Chem, 1987)

Test system: Canis familiaris
Assay: 50% increase in myocardial contractile force (CF) above control in anesthetized open-chest dogs at 3.75 mg/kg intravenous dose
Assay type: functional
Conditions: Canis lupus familiaris, Myocardium
Procedure, shortened: (§1)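 Anesthetized (pentobarbital 45 mg/kg i.p.), artificially respired mongrel dogs with right thoracotomy. Contractile force was read by a strain gauge on the right ventricle. Compound was given in 10% DMF in saline, or as the HCl salt in saline, by femoral vein infusion in 3–4 stepwise increasing doses, each over 5 min. ED50 (mg/kg iv) is the dose giving a 50% CF rise over control, taken from 3–4 point dose–response curves by graphic estimation (n = 1, 2 dogs) or linear regression (n ≥ 3).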

Compound	ED50 [mg/kg]
COc1ccc2nc(O)nc(C)c2c1	1.32
Cc1nc(O)nc2ccc(N3CCCCC3)cc12	1.13

Test system: Canis familiaris
Assay: Effect on heart rate (HR) in anesthetized open-chest dogs at 3.75 mg/kg intravenous dose
Assay type: functional, Canis lupus familiaris
Conditions: not given
Procedure, shortened: (§2)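 Pentobarbital-anesthetized (45 mg/kg i.p.), ventilated mongrel dogs, open chest. MAP came from a femoral artery cannula, HR from a cardiotachometer triggered by the pressure pulse, and CF from a right-ventricle strain gauge. Compound in 10% DMF/saline or as the HCl salt in saline was infused iv in 3–4 stepwise rising doses, each over 5 min. Responses are % change from predrug control at the maximum dose given.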

Compound	Change [%]
COc1ccc2nc(O)nc(C)c2c1	18
Cc1nc(O)nc2ccc(N3CCCCC3)cc12	35

Test system: Canis familiaris
Assay: Effect that produces a 50% increase in myocardial contractile force (CF) above control in anesthetized open-chest dogs at 8.75 mg/kg intravenous dose
Assay type: functional
Conditions: Canis lupus familiaris, Myocardium
Procedure, shortened: as §1

Compound	ED50 [mg/kg]
COc1cc2nc(O)nc(C(F)(F)F)c2cc1OC	> 8.75
Cc1nc(O)nc2ccccc12	3.45
Br.Cc1nc(O)nc2ccc(O)c(O)c12	> 8.75
CCc1nc(O)nc2cc(OC)c(OC)cc12	3.4
Cc1nc(O)nc2ccc(N(C)C)cc12	1.2
Cc1nc(O)nc2ccc(Cl)cc12	1.8
Cc1nc(O)nc2cc(Cl)c(Cl)cc12	> 8.75
COc1cc(OC)c2c(C)nc(O)nc2c1	2.08
COc1cc2nc(O)nc(C3CCCC3)c2cc1OC	> 8.75
COc1cc2nc(O)nc(-c3ccccc3)c2cc1OC	4.1
Cc1nc(O)nc2cc3c(cc12)OCO3	5.65
COc1cc2nc(O)nc(C)c2cc1OC	2.42

Test system: Canis familiaris
Assay: Effect on arterial blood pressure (MAP) in anesthetized open-chest dogs at 3.75 mg/kg intravenous dose
Assay type: functional, Canis lupus familiaris
Conditions: not given
Procedure, shortened: as §2

Compound	Change [%]
COc1ccc2nc(O)nc(C)c2c1	-10
Cc1nc(O)nc2ccc(N3CCCCC3)cc12	-21

Test system: Canis familiaris
Assay: Effect on heart rate (HR) in anesthetized open-chest dogs at 8.75 mg/kg intravenous dose
Assay type: functional, Canis lupus familiaris
Conditions: not given
Procedure, shortened: as §2

Compound	Change [%]
COc1cc2nc(O)nc(C(F)(F)F)c2cc1OC	0
Cc1nc(O)nc2ccccc12	16
Br.Cc1nc(O)nc2ccc(O)c(O)c12	0
CCc1nc(O)nc2cc(OC)c(OC)cc12	13
Cc1nc(O)nc2ccc(N(C)C)cc12	23
Cc1nc(O)nc2ccc(Cl)cc12	33
Cc1nc(O)nc2cc(Cl)c(Cl)cc12	2
COc1cc(OC)c2c(C)nc(O)nc2c1	25
COc1cc2nc(O)nc(C3CCCC3)c2cc1OC	11
COc1cc2nc(O)nc(-c3ccccc3)c2cc1OC	7
Cc1nc(O)nc2cc3c(cc12)OCO3	10
COc1cc2nc(O)nc(C)c2cc1OC	19

Test system: Canis familiaris
Assay: Effect on arterial blood pressure (MAP) in anesthetized open-chest dogs at 8.75 mg/kg intravenous dose
Assay type: functional, Canis lupus familiaris
Conditions: not given
Procedure, shortened: as §2

Compound	Change [%]
COc1cc2nc(O)nc(C(F)(F)F)c2cc1OC	-15
Cc1nc(O)nc2ccccc12	-8
Br.Cc1nc(O)nc2ccc(O)c(O)c12	8
CCc1nc(O)nc2cc(OC)c(OC)cc12	-28
Cc1nc(O)nc2ccc(N(C)C)cc12	-23
Cc1nc(O)nc2ccc(Cl)cc12	-21
Cc1nc(O)nc2cc(Cl)c(Cl)cc12	1
COc1cc(OC)c2c(C)nc(O)nc2c1	-40
COc1cc2nc(O)nc(C3CCCC3)c2cc1OC	-19
COc1cc2nc(O)nc(-c3ccccc3)c2cc1OC	-25
Cc1nc(O)nc2cc3c(cc12)OCO3	1
COc1cc2nc(O)nc(C)c2cc1OC	-35

Test system: Canis familiaris
Assay: Effect on myocardial contractile force (CF) in anesthetized open-chest dogs at 3.75 mg/kg intravenous dose
Assay type: functional, Canis lupus familiaris, Myocardium
Conditions: not given
Procedure, shortened: as §2

Compound	Change [%]
COc1ccc2nc(O)nc(C)c2c1	111
Cc1nc(O)nc2ccc(N3CCCCC3)cc12	116

Test system: Canis familiaris
Assay: Effect on myocardial contractile force (CF) in anesthetized open-chest dogs at 8.75 mg/kg intravenous dose
Assay type: functional, Canis lupus familiaris, Myocardium
Conditions: not given
Procedure, shortened: as §2

Compound	Change [%]
COc1cc2nc(O)nc(C(F)(F)F)c2cc1OC	23
Cc1nc(O)nc2ccccc12	93
Br.Cc1nc(O)nc2ccc(O)c(O)c12	39
CCc1nc(O)nc2cc(OC)c(OC)cc12	82
Cc1nc(O)nc2ccc(N(C)C)cc12	90
Cc1nc(O)nc2ccc(Cl)cc12	85
Cc1nc(O)nc2cc(Cl)c(Cl)cc12	10
COc1cc(OC)c2c(C)nc(O)nc2c1	97
COc1cc2nc(O)nc(C3CCCC3)c2cc1OC	71
COc1cc2nc(O)nc(-c3ccccc3)c2cc1OC	106
Cc1nc(O)nc2cc3c(cc12)OCO3	66
COc1cc2nc(O)nc(C)c2cc1OC	90

Molecular target: Phosphodiesterase 3 (Canis familiaris)
Assay: Inhibitory activity against canine cardiac fraction III cyclic AMP phosphodiesterase (PDE III)
Conditions: not given

Compound	IC50 [µM]
COc1cc2nc(O)nc(C(F)(F)F)c2cc1OC	100
Cc1nc(O)nc2ccccc12	138
Br.Cc1nc(O)nc2ccc(O)c(O)c12	18
Cc1nc(O)nc2ccc(N(C)C)cc12	38
COc1cc(OC)c2c(C)nc(O)nc2c1	25
COc1cc2nc(O)nc(C3CCCC3)c2cc1OC	22
COc1cc2nc(O)nc(-c3ccccc3)c2cc1OC	14
COc1cc2nc(O)nc(C)c2cc1OC	100
